Mcl1-Bid inh – disrupts binding of human Mcl-1 to Bid peptide; TR-FRET Mcl-1/Bid-Dy647 peptide binding, 1536-well; Q07820; actives 0.97% (n = 220,000); AID 1021; inhibition, % at 21.7 µM;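 active means compounds that cut the binding signal by more than half at the single screening dose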;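 further: His-tagged Mcl-1 with europium anti-His antibody binding Bid BH3 peptide; 0% = Mcl-1 plus peptide wells and 100% = peptide-only wells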
Target sequence (Q07820 whole entry, looked up): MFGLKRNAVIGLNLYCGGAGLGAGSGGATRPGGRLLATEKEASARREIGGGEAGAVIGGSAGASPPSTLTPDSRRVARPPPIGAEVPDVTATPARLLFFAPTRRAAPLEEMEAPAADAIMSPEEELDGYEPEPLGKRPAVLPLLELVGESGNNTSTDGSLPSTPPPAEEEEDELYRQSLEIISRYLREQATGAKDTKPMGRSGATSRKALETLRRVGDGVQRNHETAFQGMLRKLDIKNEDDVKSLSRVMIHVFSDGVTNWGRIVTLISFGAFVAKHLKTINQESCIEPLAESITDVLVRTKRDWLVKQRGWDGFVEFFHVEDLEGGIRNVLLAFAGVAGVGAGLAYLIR
Mcl1-Noxa inh – disrupts binding of human Mcl-1 to Noxa peptide; Q07820; TR-FRET Mcl-1/Noxa peptide binding, 2 h; inhibition, % at 21.7 µM; actives 1.5% (n = 220,000);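 active means compounds that cut the protein-peptide binding signal by more than 50% relative to plate controls in a single-dose test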;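 further: His-tagged Mcl-1 with rhodamine Noxa BH3 peptide and terbium anti-His antibody; 0% = Mcl-1 plus Noxa peptide wells and 100% = peptide-only wells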
Mcl-1 Bim block – disrupts Bim peptide binding to human Mcl-1. Q07820. Bead-based flow cytometry, Bim peptide-Mcl-1 binding. AID 1009. inhibition, % at 10 µM. actives 0.1% (n = 190,000); in the data active means inhibition above about 40%;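 further: 0% = no compound tracer wells and 100% = peptide blocker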
Biofilm kill mix – mixture kills Candida albicans biofilm cells | C. albicans biofilm persisters + clotrimazole, fluorescence viability; primary screen in compound mixtures of four per well | inhibition, % at 7.6 µM | actives 0.02% (n = 120,000);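 active means inhibition above 30.3% in the primary screen of four-compound pools, then above 30% when the compound was retested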;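 further: compounds exposed to preformed 24 h biofilms for 48 h; 0% = untreated biofilm control and 100% = clotrimazole plus chlorhexidine kill blank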
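Test system: C. albicans CAF4-2 wild-type biofilms; buffer or medium: RPMI/MOPS medium, pH 7.0; schedule: 24 h biofilm formation, then 48 h compound exposure, 37 °C; detection: Alamar Blue fluorescence; measure: percent inhibition of biofilm viability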
Hck-Nef inh – blocks Nef-activated human Hck kinase; Recombinant Hck-YEEI plus Nef, Z-Lyte FRET kinase assay; P08631; inhibition, % at 20 µM; actives 0.68% (n = 220,000);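 active means Hck-Nef kinase inhibition above about 50%, limit read from the data; inactive means inhibition below that limit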;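 further: 0% = DMSO with Hck plus Nef and 100% = Hck alone without Nef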
14-3-3 Bad PPI – disrupts binding of bovine 14-3-3 zeta to phospho-Bad peptide. P63103. TR-FRET 14-3-3zeta/Dy647-pBad peptide displacement, 1 h. inhibition, % at 21.7 µM. actives 0.71% (n = 220,000). AID 781;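 active means inhibition above about 70%, limit read from the data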;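 further: 0% = full 14-3-3 plus peptide FRET controls and 100% = background without 14-3-3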
Target sequence (P63103 whole entry, looked up): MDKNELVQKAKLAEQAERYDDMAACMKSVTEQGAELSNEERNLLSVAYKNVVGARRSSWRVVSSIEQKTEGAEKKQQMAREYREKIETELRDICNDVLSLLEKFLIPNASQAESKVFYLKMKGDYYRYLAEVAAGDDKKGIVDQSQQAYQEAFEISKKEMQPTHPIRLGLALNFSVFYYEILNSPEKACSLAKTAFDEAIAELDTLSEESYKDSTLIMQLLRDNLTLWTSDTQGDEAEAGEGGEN
Starred values were filed as active, the others as inactive; . = no result given; [ ] = remark or other dose. An excerpt weighted towards active compounds, which were near 3.2% of everything screened.

SMILES | Mcl1-Bid inh | Mcl1-Noxa inh | Mcl-1 Bim block | Biofilm kill mix | Hck-Nef inh | 14-3-3 Bad PPI
O=C(Nc1ccc(Cl)c(Cl)c1)Nc1nc(-c2ccccc2)cs1 | 30.3 | 51.1* | -2.0 | 18.9 | 0.2 | 13.4
COc1ccc2cc3c(N)c(C(=O)NCc4ccco4)sc3nc2c1 | -14.8 | 63.4* | 1.0 | . | 2.7 | 9.8
CCN1C=C(C(=O)OC)C(c2cccc(OC)c2OC)C(C(=O)OC)=C1 | -13.4 | -12.3 | 0.0 | 4.1 | 84.7* | -3.8
CN(C(=O)c1cc2c(s1)-c1ccccc1S(=O)(=O)C2)c1ccccc1 | 0.3 | 7.0 | . | 18.4 | 16.3 | 3.1
COc1ccc(/C=N/NC(=O)c2cccc([N+](=O)[O-])c2)cc1OC | -0.3 | 22.4 | 3.0 | 15.4 | -6.8 | 7.9
O=c1oc2ccccc2n1CCn1c2ccccc2c2nc3ccccc3nc21 | 89.8* | -33.8 | 12.0 | . | 12.4 | 59.6
O=c1oc2ccccc2c2oc3cc(O)c(O)cc3c12 | -94.8 | 98.0* | . | 14.1 | -140.0 | 14.9
c1ccc2sc(Cc3nnc4n3CCCCC4)nc2c1 | 5.7 | 11.2 | 0.0 | . | -3.3 | 13.0
O=C(Nc1ccc(N2CCCC2)cc1)c1ccc2ccccc2c1 | -34.1 | 74.5* | 11.0 | -6.5 | 4.3 | 13.3
CCOC(=O)c1c(N)sc(N)c1C(=O)OCC | -28.2 | 69.1* | -5.0 | 12.7 | 11.0 | 3.5
COc1cc(/C=N/NC(=O)C(=O)NCc2ccco2)cc(Br)c1O | -22.2 | 55.5* | . | 4.0 | -11.8 | 55.5
O=C1Nc2ccc(Br)cc2/C1=C/C(=O)c1ccc2c(c1)OCO2 | 71.7* | 104.6* | . | 26.9 | 28.7 | 61.4
CC(C)C(=O)NC(=S)Nc1sc2c(c1C(N)=O)CCCC2 | -80.4 | 64.3* | 0.0 | 13.1 | 12.1 | 2.2
CC(C)NC(=O)c1cc(-c2cccs2)on1 | 7.7 | 10.3 | -1.0 | . | -0.7 | 70.8*
COc1cccc(NC(C)(C)c2nnnn2-c2c(C)cccc2C)c1 | 51.6* | 36.2 | . | 1.8 | -16.0 | 17.2
O=c1c2cnn(-c3ccccc3)c2nc(-c2cccs2)n1-c1ccc(Cl)cc1 | 19.6 | 23.7 | -2.0 | . | 1.2 | 4.0
CCCn1nnc(NC(=S)NC(=O)/C=C/c2ccc(Cl)cc2)n1 | -9.2 | -14.8 | . | 22.5 | 37.7 | 1.0
CCc1ccc(S(=O)(=O)ON2C(=O)c3ccccc3C2=O)cc1 | -60.9 | 39.8 | -4.0 | -6.8 | 19.6 | 13.0
Cc1cc(SCC(=O)N/N=C/c2ccc(O)c(O)c2O)c(C)cc1Br | 17.7 | 84.2* | -2.0 | . | 0.7 | 1.9
COc1cccc(CNC(=O)CCC2CCCN(C(=O)CCn3cncn3)C2)c1 (stereo not drawn) | -43.8 | 5.8 | 2.0 | 8.3 | 17.2 | -12.3
CC(C)(C)Nc1nc2ccc([N+](=O)[O-])cc2o1 | 1.6 | 1.5 | . | 20.8 | 5.6 | -5.8
Cc1nn(-c2ccccc2C(=O)O)c(=O)c2ccccc12 | 88.5* | . | -4.0 | . | 1.3 | 82.1*
C=CCOc1ccc(Br)cc1/C=N/O | -12.8 | 11.0 | 0.0 | . | 3.0 | -4.5
COc1ccc(NCc2ccc([N+](=O)[O-])s2)c(OC)c1 | 11.9 | 53.0* | -1.0 | 9.9 | 6.6 | 22.9
Cc1ccc(-n2nc3c(=S)[nH]nc(C)c3c2C)cc1 | -0.9 | 16.3 | -2.0 | . | -1.0 | -10.7
SMILES | Mcl1-Bid inh | Mcl1-Noxa inh | Mcl-1 Bim block | Biofilm kill mix | Hck-Nef inh | 14-3-3 Bad PPI
CCOc1cccc(OCCCCn2ccnc2)c1 | 58.3* | 36.1 | -2.0 | . | 1.1 | 34.2
O=C1NC(=Nc2ccc(Cl)cc2)/C(=C/c2ccco2)S1 | 57.3* | 65.9* | 4.0 | 13.6 | 11.6 | 80.8*[fluorescence artefact?]
C/C(=N\NC(=O)c1cccnc1)c1nnn(-c2nonc2N)c1C | -9.3 | 2.8 | -22.0 | 11.2 | 0.9 | -5.0
Cc1ccccc1C(=O)Nc1cc(-c2cc(C(C)(C)C)oc2C)nn1C | -49.7 | 24.6 | . | 6.4 | -1.8 | -6.9
O=Cc1ccccc1OCCOc1ccccc1C=O | 7.4 | 0.0 | 1.0 | 4.4 | 8.4 | 6.7
Cc1nc(-c2ccccc2)sc1C(=O)CSc1ccc(Cl)cc1 | 4.2 | 64.2* | -3.0 | . | 0.7 | -1.9
Cc1ccc(-c2nn(C)c(=O)c3ccccc23)cc1CNC(=O)Cn1nc(-c2ccccc2)c2ccccc2c1=O | 76.6* | -23.4 | -31.0 | . | 28.2 | 59.8
CCCC(=O)Nc1ccc2oc(-c3cccnc3)nc2c1 | 85.8* | -2.0 | -2.0 | . | 1.1 | 0.8
O=C(O)/C=C/c1cccc(OCc2ccccc2)c1 | 4.3 | 11.9 | 0.0 | 8.6 | 20.3 | -1.6
CCN(CC)c1ccc(NC(=O)COC(=O)CCC(=O)c2ccc(F)cc2)cc1 | -67.8 | 70.3* | -5.0 | . | 8.3 | -3.1
CC(C)Nc1nc2ccccc2c(=O)[nH]1 | -7.0 | 7.0 | -2.0 | 19.8 | 13.6 | 89.9*
CN(C)CCOC(=O)c1ccc2c(c1)S(=O)(=O)c1ccccc1C2=O | -8.9 | -21.6 | . | 16.4 | 20.9 | 5.0
COc1ccc(N2CCN(C(=O)CN3CCN(C(c4ccccc4)c4ccccc4)CC3)CC2)cc1 | -2.5 | 41.9 | 1.0 | 11.2 | 0.3 | 10.4
Cc1nc(Nc2ccc3c(c2)OCCO3)c2c(C)c(C)sc2n1 | -28.7 | 16.2 | -1.0 | 5.2 | 24.4 | -10.8
CC1CCN(Cc2nc(-c3ccccc3)no2)CC1 | 15.1 | 11.0 | 0.0 | . | -0.5 | 75.7*
CC(C)c1cc(O)c(-c2ccccc2)c(=O)n1-c1ccc(Cl)cc1 | 14.7 | 16.1 | . | 17.8 | -1.6 | 18.4
Cc1cccc(OCCSc2nc(N)cc(N)n2)c1 | -37.9 | -15.9 | . | 15.6 | -36.9 | -2.1
O=c1oc2c(O)c(O)cc3c(=O)oc4c(O)c(O)cc1c4c23 | 76.0* | 85.9* | 10.0 | 18.7 | 4.1 | 97.5*[fluorescence artefact?]
CCCCN(C(=O)CSc1nnc(-c2ccc(OC)cc2)n1C(C)C)c1c(N)n(Cc2ccccc2)c(=O)[nH]c1=O | 3.8 | 61.8* | -5.0 | 5.5 | 2.7 | 1.5
Nc1nnc(CC(=O)N/N=C/c2ccc(-c3ccc(Cl)cc3Cl)o2)s1 | 49.4 | 51.1* | . | 9.2 | 27.7 | 49.1
O=C(CCS(=O)(=O)c1ccc(Cl)cc1)Nc1ccc(N2CCOCC2)cc1 | -57.2 | 17.9 | . | 29.6 | 15.9 | -10.8
COc1ccc(/C=C2\SC(=S)N(CCC(=O)NC3=NCCS3)C2=O)cc1OC | 21.9 | 55.6* | 0.0 | 15.9 | 0.4 | 15.7
O=C(C1CCCN(Cc2cccc(F)c2)C1)N1CCCCC1 (stereo not drawn) | 14.2 | 5.0 | 2.0 | . | 1.1 | 86.2*
Cn1nc(-c2ccccc2)c(CN2CCN(c3ncccn3)CC2)c1Cl | 0.9 | 19.0 | -7.0 | 14.1 | -6.2 | -4.0

Screening data (PubChem BioAssay)
